# FAS TE block: blocks the thioesterase domain of human fatty acid synthase. P49327. 360,000 tested, 0.67% active. recombinant FAS-TE, OMFH fluorogenic substrate, fluorescence endpoint. inhibition, % at 15 µM;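 active = compounds whose normalised, plate-corrected inhibition of enzyme fluorescence in the single-dose primary screen is 50% or more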;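 also: 0% = DMSO with enzyme and 100% = substrate without enzyme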
# UCH37 inh: human UCH37 deubiquitinating enzyme inhibition. inhibition, % (no concentration beside the values). 330,000 tested, 0.33% active. Q9Y5K5. purified proteasome/UCH37, Ub-AMC cleavage fluorescence;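 active = mean inhibition over replicate wells above about 20%, limit read from the data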;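 also: 0% = compound-free wells with enzyme and 100% = wells lacking proteasome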
# Target sequence (Q9Y5K5 whole entry, looked up): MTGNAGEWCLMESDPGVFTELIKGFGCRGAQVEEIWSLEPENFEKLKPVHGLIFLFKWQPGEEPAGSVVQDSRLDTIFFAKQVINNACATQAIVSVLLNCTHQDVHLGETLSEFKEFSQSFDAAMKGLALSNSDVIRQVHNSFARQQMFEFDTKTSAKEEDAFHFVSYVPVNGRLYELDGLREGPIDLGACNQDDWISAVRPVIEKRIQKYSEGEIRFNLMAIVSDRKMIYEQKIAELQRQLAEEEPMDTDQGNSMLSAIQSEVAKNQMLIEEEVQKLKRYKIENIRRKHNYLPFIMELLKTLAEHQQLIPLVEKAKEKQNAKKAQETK
#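 System: Proteasome-associated human UCH37 deubiquitinase; Input: 0.15 nM proteasome in added enzyme buffer; Also added: Ub-AMC substrate from 1 µM stock; Incubation: 30 min compound-proteasome preincubation then 25 min substrate reaction, room temperature; Detection: fluorescence, ex 355 nm, em 460 nm; Read-out: % inhibition of Ub-AMC cleavage fluorescence; Benchmarks: no-proteasome and no-compound wells.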
# HDAC3 inh: inhibitors of human histone deacetylase 3. O15379. recombinant HDAC3, fluorogenic peptide/trypsin coupled, fluorescence. inhibition, % at 8.3 µM. 320,000 tested, 0.15% active; in the data active = inhibition above about 26%, passing the limit was not always enough; inconclusive = no clear call, values can overlap the other calls
# PfM18AAP inh: PfM18AAP enzyme inhibition; inhibition, % at 7.35 µM; 290,000 tested, 1.2% active; AID 1822; recombinant PfM18AAP, H-Glu-NHMec fluorogenic cleavage;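 active = inhibition above the campaign mean inhibition over all tested compounds plus 3 SD, cut at about 28% in these data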;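 also: 0% = plate median of test compound wells and 100% = 2 mM ZnCl2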
# ALR inh: human ALR oxidase inhibition via reduced H2O2; P55789; purified ALR, DTT oxidation, H2O2 HRP-luminol luminescence; inhibition, % (no concentration beside the values); 290,000 tested, 3.8% active; AID 485317;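 active = mean replicate inhibition above about 79%, with every replicate also reaching it, limit read from the data; inconclusive = only one of the two criteria met; inactive = mean below limit and not every replicate reaching it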
# Target sequence (P55789 whole entry, looked up): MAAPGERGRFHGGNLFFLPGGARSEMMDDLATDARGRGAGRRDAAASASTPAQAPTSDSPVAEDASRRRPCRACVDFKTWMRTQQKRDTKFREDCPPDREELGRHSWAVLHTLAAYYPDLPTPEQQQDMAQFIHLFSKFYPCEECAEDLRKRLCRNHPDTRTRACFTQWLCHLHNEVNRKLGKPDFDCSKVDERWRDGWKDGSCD
# Rtt109 HAT inh: C. albicans Rtt109 histone acetyltransferase inhibition. purified Rtt109/Vps75, ThioGlo CoA-SH fluorescence, 4 h. Q5AAJ8. inhibition, % at 34.9 µM. 330,000 tested, 0.16% active;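 active = inhibition of at least 50% in every replicate; inconclusive = best replicate reaches 50% inhibition but some replicates fall short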
# The depositor's hits bear a star; ? = inconclusive; . = no result given. Most compounds without a hit are left out; they make up all but 4.6% or so of the library.
SMILES,FAS TE block,UCH37 inh,HDAC3 inh,PfM18AAP inh,ALR inh,Rtt109 HAT inh
Cc1ccc(CC(=O)O/N=C(\N)Cc2ccc([N+](=O)[O-])cc2)cc1,21,6,5,-4,35,-11
Cc1ccc(C=Nn2c(C)nc3ccccc3c2=O)o1,.,7,.,.,.,.
CC(C)C(NC(=O)CCNC(=O)c1ccc(C(C)(C)C)cc1)c1nc2ccccc2[nH]1 (centres undefined),-1,3,-11,.,0,-4
COc1ccc(C=NNC(=O)CNS(=O)(=O)c2ccccc2)cc1,.,1,.,.,.,.
COc1cccc(C2CC(=O)N3CN(c4cccc(Cl)c4C)CSC3=C2C#N)c1OC (centres undefined),3,1,51*,15,-20,-21
CC(C)(C)NC(=O)CN(Cc1cccs1)C(=O)CCN1CCc2ccccc21,3,1,5,-1,72,-3
O=C1CSC(=S)N1c1ccc(F)c(Cl)c1,-2,3,0,28*,-10,14
Cc1ccn2c(NC3CCCCC3)c(-c3cccc(SC4CCCCC4)c3)nc2c1,21,.,0,.,-1,-3
COC(=O)c1ccc(CNC(=O)CNc2cc(C(F)(F)F)ccc2N2CCOCC2)cc1,-2,3,-4,7,99*,7
Nc1ccc2c(c1)nc(Cc1ccccc1)n2CCO,-9,1,2,6,97*,-1
O=C(ON=C1CCSc2ccccc21)c1ccc(F)cc1,.,5,.,.,.,.
S=C(NC1CCCCC1)NN(c1ccccc1)c1ccccc1,22,4,13,-8,6,-8
COc1ccc(S(=O)(=O)N(CC(=O)NN=Cc2ccc(C(=O)O)cc2)Cc2ccccc2)cc1OC,.,6,.,.,.,.
CCOc1cc(N2CCOCC2)c(OCC)cc1NC(=O)CSc1n[nH]c(N)n1,-10,1,-5,3,14,-3
O=C(O)c1cc(-c2ccc(C=NNC(=S)Nc3ccccc3)o2)ccc1Cl,.,-19,.,.,.,.
CCC(=NNC(=O)OC)c1ccc(OC(F)F)cc1,.,3,.,.,.,.
O=C(NN=Cc1c[nH]c2ccccc12)c1ccc2c(c1)OCCO2,.,4,.,.,.,.
COc1ccc(S(=O)(=O)NN=Cc2ccc([N+](=O)[O-])o2)c(OC)c1,.,1,.,.,.,.
O=C(CCCC(=O)Nc1cccc(Br)c1)NN=Cc1cc([N+](=O)[O-])ccc1O,.,10,.,.,.,.
COCCn1c(SCC(=O)Nc2ccc3[nH]c(=O)[nH]c3c2)nc2ccccc21,-12,-1,-1,.,91*,0
COc1ccc(S(=O)(=O)Oc2c(OC)cc(C(=S)N3CCOCC3)cc2OC)cc1,0,4,0,28*,2,11
COc1cccc(N2CCN(c3ccc4nnc(CCC(=O)Nc5ccccn5)n4n3)CC2)c1,-5,4,0,4,95*,2
COc1cc(/C=C/C(=O)OCC(=O)NCc2ccccc2OC)ccc1O,2,-6,6,.,84*,3
COc1ccc(C=NNC(=O)c2ccco2)cc1Cn1nc(C)cc1C,.,7,.,.,.,.
COc1ccc(C(=O)C2CCCN(C(=O)c3ccc4nccnc4c3)C2)c(C)c1 (centres undefined),-3,6,-5,-4,3,3
SMILES,FAS TE block,UCH37 inh,HDAC3 inh,PfM18AAP inh,ALR inh,Rtt109 HAT inh
COc1cccc(-c2nc(CS(=O)(=O)CC(=O)NCCCN3CCN(C)CC3)c(C)o2)c1,-6,1,-13,-2,99*,-12
CCOC=Nc1c(C#N)c(CC#N)nn1-c1ccccc1,.,-1,.,.,.,.
CCOc1c(O)ccc(C2NC(=O)N(C)C(C)=C2C(=O)OC)c1[N+](=O)[O-] (centres undefined),-8,5,3,10,89*,0
O=[N+]([O-])c1ccccc1/C=C/C=NN1CCCCC1,.,1,.,.,.,.
CCc1ccccc1N1CSC2=C(C#N)C(c3cc(OC)c(OC)cc3OC)CC(=O)N2C1 (centres undefined),-4,0,10,37*,-47,4
CC(C)Nc1c(N)c(=O)oc2ccccc12,-8,5,?,23,92*,1
CC(C)Oc1ccc(C=NNC(=O)c2ccc(N(Cc3ccccc3)S(C)(=O)=O)cc2)cc1,.,1,.,.,.,.
CC(C)C(=O)N1CCC2(CC1)Oc1ccc(Cl)cc1C(=O)C21CC(c2ccccc2)=NO1 (centres undefined),57*,4,7,.,2,2
O=S(=O)(N=C(c1ccc(F)cc1)N1CCCCC1)c1ccc(Cl)cc1,.,0,.,.,.,.
Cc1[nH]c2ccccc2c1C=NNC(=O)c1cccc(S(=O)(=O)Nc2cccc(C(F)(F)F)c2)c1,.,-2,.,.,.,.
CCCCOc1ccc(CSc2nc(C)[nH]c2[N+](=O)[O-])cc1[N+](=O)[O-],6,6,2,6,99*,.
COc1cc(OC)c2ccc(=O)oc2c1C(CCN1CCCCC1)c1ccc(N(C)C)cc1 (centres undefined),8,3,3,.,99*,8
O=C(Cn1nc(-c2ccco2)ccc1=O)Nc1cc(Cl)ccc1Cl,29,-74,-1,-16,3,1
O=C(CS(=O)(=O)c1ccccc1)Nc1ncc([N+](=O)[O-])s1,-3,8,0,-1,41,12
COc1cc(/C=N/NC(=O)C(C)n2nnc3ccccc32)ccc1O (centres undefined),-4,.,-1,14,97*,7
CC(C)CCc1c(O)nc(SCC(C)C)[nH]c1=O,-2,-1,0,-5,89*,-13
COc1cccc(-c2nc(CS(=O)(=O)CC(=O)Nc3ccccc3Cl)c(C)o2)c1,8,2,2,-11,87*,6
COc1ccc(-n2c(-c3ccco3)n[nH]c2=S)cc1,-10,-1,7,10,95*,3
COc1ccc(S(=O)(=O)NN=C(C)c2ccco2)cc1,.,2,.,.,.,.
CCOC(=O)c1c(NC(=O)C(=O)NN=Cc2ccc(O)c(OC)c2)sc2c1CCCCC2,.,-7,.,.,.,.
COc1ccc(C(=O)O)cc1NC(=S)NC(=O)/C=C/c1ccc(C(C)C)cc1,28,7,8,-3,97*,15
COCCNc1c2c(nc3c(-c4ccccc4)c(C)nn13)CCC2,17,-14,4,-9,.,-11
Cc1cccc(C(=O)Nc2onc(C)c2C#N)c1,-7,3,3,-11,96*,-4
COc1ccc(SC[C@H](Cc2ccccc2)N2CC[C@@H](C(C)(C)C)CCC2=O)cc1,29,3,3,.,99*,-4
O=C(/C=C/c1ccc(Cl)cc1)NCc1ccncc1,-6,2,6,-6,-1,53*
Cc1ccc(C(=O)NCCSc2snnc2C)cc1,-5,1,-3,0,94*,4
O=C1NC(=S)S/C1=C\c1ccc(SCc2ccco2)o1,19,.,8,37*,99*,4
COc1cc(OC)cc(C(=O)NC(=S)Nc2ccc(N3CCCC3)cc2)c1,13,2,18,-9,.,1
COc1ccc(C2CC(O)(c3ccccc3)Oc3cc(OC)c(OC)c(OC)c32)cc1 (centres undefined),35,4,41*,.,.,-5
C/C(C=NNC(=O)CSc1ccccn1)=C/c1ccc(C(C)C)cc1,.,1,.,.,.,.
